Reference: ChEMBL document CHEMBL3616437, “Thiazole compounds with activity against Cryptococcus gattii and Cryptococcus neoformans in vitro” (Eur J Med Chem, 2015)
≈ marks a conversion by molar mass, not a printed value.

How the values were obtained:
[1] = tested on: Cryptococcus gattii species complex; experiment: Antifungal activity against Cryptococcus gattii 23/10993 after 48 to 72 hrs by broth microdilution method; assay type: functional, Cryptococcus bacillisporus
How it was run: (§1)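 CLSI M27-A3 broth microdilution in RPMI with L-glutamine, buffered to pH 7.0 with 0.165 M MOPS. Colonies grown twice on SDA, 48 h at 35°C. Inoculum set to 70% transmittance at 530 nm, then diluted to 1-5 x10^3 cells/mL. Test agents dissolved in DMSO, serially diluted, tested at 0.1 to 62.5 µM. Plates held at 35°C for 48-72 h. MIC is the lowest concentration giving an optically clear well, read visually against drug-free growth controls.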

[2] = tested on: Cryptococcus gattii species complex; experiment: Antifungal activity against Cryptococcus gattii L27/01 after 48 to 72 hrs by broth microdilution method; assay type: functional, Cryptococcus bacillisporus; how it was run: as §1
[3] = tested on: Cryptococcus gattii species complex; experiment: Antifungal activity against Cryptococcus gattii 1913ER after 48 to 72 hrs by broth microdilution method; assay type: functional, Cryptococcus bacillisporus; how it was run: as §1
[4] = Cytotoxicity against C57BL/6 mouse peritoneal macrophages assessed as cell viability measured after 48 hrs by MTT assay; assay type: cell-based; conditions: C57BL/6, Peritoneal macrophage cell
How it was run: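 Thioglycollate-elicited peritoneal macrophages from male C57BL/6 mice, 6–8 weeks old, in RPMI with 10% FBS. Seeded 1 x 10^5 cells/well, pre-incubated 24 h at 37°C. Exposed 48 h at 37°C, 5% CO2, to eight nonserial dilutions from 100 to 0.0128 µM, with 0.5% DMSO control. MTT read-out, % inhibition versus DMSO control. IC50 reported as median with 95% CI. Triplicate, two independent experiments.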

[5] = tested on: Cryptococcus gattii species complex; experiment: Antifungal activity against Cryptococcus gattii L24/01 after 48 to 72 hrs by broth microdilution method; assay type: functional, Cryptococcus bacillisporus; how it was run: as §1
[6] = Selectivity index, ratio of IC50 for C57BL/6 mouse peritoneal macrophages to MIC for Cryptococcus neoformans ATCC 24067
How it was run: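 SI = IC50/MIC. Thioglycollate-elicited peritoneal macrophages from C57BL/6 mice are seeded at 1 x 10^5/well. They are exposed for 48 h at 37°C to eight concentrations from 100 to 0.0128 µM. Viability read by MTT versus 0.5% DMSO control, triplicate in two experiments.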

Cryptococcus neoformans [7] = experiment: Antifungal activity against Cryptococcus neoformans 96806 after 48 to 72 hrs by broth microdilution method; assay type: functional
How it was run: (§2)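 CLSI M27-A3 broth microdilution. Isolates subcultured twice on SDA, 48 h at 35°C. Saline suspension adjusted to 70% transmittance at 530 nm, then diluted to 1-5 x10^3 cells/mL in RPMI with L-glutamine, 0.165 M MOPS, pH 7.0. Compounds in DMSO, tested at […]. 35°C for 48-72 h. MIC read visually as the lowest concentration giving an optically clear well.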

[8] = tested on: Cryptococcus gattii species complex; experiment: Antifungal activity against Cryptococcus gattii 547/OTTI-97-PI-10 after 48 to 72 hrs by broth microdilution method; assay type: functional, Cryptococcus bacillisporus; how it was run: as §1
[9] = tested on: Cryptococcus gattii species complex; experiment: Antifungal activity against Cryptococcus gattii L28/02 after 48 to 72 hrs by broth microdilution method; assay type: functional, Cryptococcus bacillisporus; how it was run: as §1
Cryptococcus neoformans [10] = experiment: Antifungal activity against Cryptococcus neoformans 27JF after 48 to 72 hrs by broth microdilution method; assay type: functional; how it was run: as §2
Cryptococcus neoformans [11] = experiment: Antifungal activity against Cryptococcus neoformans VM-MCMMPI after 48 to 72 hrs by broth microdilution method; assay type: functional; how it was run: as §2
Cryptococcus neoformans [12] = experiment: Antifungal activity against Cryptococcus neoformans ATCC 24067 after 48 to 72 hrs by broth microdilution method; assay type: functional; how it was run: as §2
Cryptococcus neoformans [13] = experiment: Antifungal activity against Cryptococcus neoformans WP after 48 to 72 hrs by broth microdilution method; assay type: functional; how it was run: as §2
Cryptococcus neoformans [14] = experiment: Antifungal activity against Cryptococcus neoformans 5396 after 48 to 72 hrs by broth microdilution method; assay type: functional; how it was run: as §2
[15] = tested on: Cryptococcus bacillisporus; experiment: Antifungal activity against Cryptococcus gattii ATCC 32608 after 48 to 72 hrs by broth microdilution method; assay type: functional; how it was run: as §1
Cryptococcus neoformans [16] = experiment: Antifungal activity against Cryptococcus neoformans ATCC 62066 after 48 to 72 hrs by broth microdilution method; assay type: functional
[17] = tested on: Cryptococcus gattii species complex; experiment: Antifungal activity against Cryptococcus gattii ICB181 after 48 to 72 hrs by broth microdilution method; assay type: functional, Cryptococcus bacillisporus; how it was run: as §1
Cryptococcus neoformans [18] = experiment: Antifungal activity against Cryptococcus neoformans F10 after 48 to 72 hrs by broth microdilution method; assay type: functional; how it was run: as §2
[19] = tested on: Cryptococcus gattii species complex; experiment: Antifungal activity against Cryptococcus gattii LMM818 after 48 to 72 hrs by broth microdilution method; assay type: functional, Cryptococcus bacillisporus; how it was run: as §1
[20] = tested on: Cryptococcus gattii species complex; experiment: Antifungal activity against Cryptococcus gattii 135L/03 after 48 to 72 hrs by broth microdilution method; assay type: functional, Cryptococcus bacillisporus; how it was run: as §1
[21] = Selectivity index, ratio of IC50 for African green monkey Vero cells to MIC for Cryptococcus neoformans ATCC 24067; assay type: toxicity, cell-based
Cryptococcus neoformans [22] = experiment: Antifungal activity against Cryptococcus neoformans 28JF after 48 to 72 hrs by broth microdilution method; assay type: functional; how it was run: as §2
Cryptococcus neoformans [23] = experiment: Antifungal activity against Cryptococcus neoformans ATCC 28957 after 48 to 72 hrs by broth microdilution method; assay type: functional; how it was run: as §2
Vero = experiment: Cytotoxicity against African green monkey Vero cells assessed as cell viability measured after 48 hrs by MTT assay; assay type: cell-based; conditions: Chlorocebus sabaeus
How it was run: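 VERO cells in D-MEM with 5% FBS, used up to 20 passages. Seeded 1 x 10^4 cells/well, pre-incubated 24 h at 37°C. Exposed 48 h at 37°C, 5% CO2, to eight nonserial dilutions from 100 to 0.0128 µM, with 0.5% DMSO control. MTT reduction read-out, corrected for background and blank. IC50 reported as median with 95% CI. Triplicate, two independent experiments.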

[24] = tested on: Cryptococcus gattii species complex; experiment: Antifungal activity against Cryptococcus gattii 196L/03 after 48 to 72 hrs by broth microdilution method; assay type: functional, Cryptococcus bacillisporus; how it was run: as §1
Cryptococcus neoformans [25] = experiment: Antifungal activity against Cryptococcus neoformans CN31 after 48 to 72 hrs by broth microdilution method; assay type: functional; how it was run: as §2
Cryptococcus neoformans [26] = experiment: Antifungal activity against Cryptococcus neoformans LMM820 after 48 to 72 hrs by broth microdilution method; assay type: functional; how it was run: as §2

COc1ccc(-c2csc(N/N=C/C3CCCCC3)n2)cc1
MFC [1]: 3.9 µM (≈ 1.23 µg/mL)
MIC [1]: 2.6 µM (≈ 0.82 µg/mL)
MFC [2]: 3.9 µM (≈ 1.23 µg/mL)
MIC [2]: 2.2 µM (≈ 0.694 µg/mL)
MFC [3]: 3.9 µM (≈ 1.23 µg/mL)
MIC [3]: 2.2 µM (≈ 0.694 µg/mL)
IC50 [4]: > 100 µM
MFC [5]: 3.9 µM (≈ 1.23 µg/mL)
MIC [5]: 2.9 µM (≈ 0.915 µg/mL)
Ratio [6]: 52.63
MFC (Cryptococcus neoformans [7]): 1.9 µM (≈ 0.599 µg/mL)
MIC (Cryptococcus neoformans [7]): 1.9 µM (≈ 0.599 µg/mL)
MFC [8]: 3.9 µM (≈ 1.23 µg/mL)
MIC [8]: 2.6 µM (≈ 0.82 µg/mL)
MFC [9]: 7.8 µM (≈ 2.46 µg/mL)
MIC [9]: 4.2 µM (≈ 1.32 µg/mL)
MFC (Cryptococcus neoformans [10]): 7.8 µM (≈ 2.46 µg/mL)
MIC (Cryptococcus neoformans [10]): 3.5 µM (≈ 1.1 µg/mL)
MFC (Cryptococcus neoformans [11]): 3.9 µM (≈ 1.23 µg/mL)
MIC (Cryptococcus neoformans [11]): 2.2 µM (≈ 0.694 µg/mL)
MIC (Cryptococcus neoformans [12]): 1.9 µM (≈ 0.599 µg/mL)
MFC (Cryptococcus neoformans [13]): 3.9 µM (≈ 1.23 µg/mL)
MIC (Cryptococcus neoformans [13]): 3.2 µM (≈ 1.01 µg/mL)
MFC (Cryptococcus neoformans [14]): 3.9 µM (≈ 1.23 µg/mL)
MIC (Cryptococcus neoformans [14]): 2.2 µM (≈ 0.694 µg/mL)
MFC [15]: 3.9 µM (≈ 1.23 µg/mL)
MIC [15]: 2.9 µM (≈ 0.915 µg/mL)
MFC (Cryptococcus neoformans [16]): 7.8 µM (≈ 2.46 µg/mL)
MIC (Cryptococcus neoformans [16]): 1.9 µM (≈ 0.599 µg/mL)
MFC [17]: 1.9 µM (≈ 0.599 µg/mL)
MIC [17]: 1.4 µM (≈ 0.442 µg/mL)
MFC (Cryptococcus neoformans [18]): 3.9 µM (≈ 1.23 µg/mL)
MIC (Cryptococcus neoformans [18]): 2.2 µM (≈ 0.694 µg/mL)
MFC [19]: 7.8 µM (≈ 2.46 µg/mL)
MIC [19]: 4.5 µM (≈ 1.42 µg/mL)
MFC [20]: 3.9 µM (≈ 1.23 µg/mL)
MIC [20]: 2.6 µM (≈ 0.82 µg/mL)
selectivity ratio [21]: 52.6
MFC (Cryptococcus neoformans [22]): 7.8 µM (≈ 2.46 µg/mL)
MIC (Cryptococcus neoformans [22]): 3.5 µM (≈ 1.1 µg/mL)
MFC (Cryptococcus neoformans [23]): 3.9 µM (≈ 1.23 µg/mL)
MIC (Cryptococcus neoformans [23]): 2.2 µM (≈ 0.694 µg/mL)
IC50 (Vero): > 100 µM
MFC [24]: 3.9 µM (≈ 1.23 µg/mL)
MIC [24]: 2.9 µM (≈ 0.915 µg/mL)
MFC (Cryptococcus neoformans [25]): 3.9 µM (≈ 1.23 µg/mL)
MIC (Cryptococcus neoformans [25]): 1.9 µM (≈ 0.599 µg/mL)
MFC (Cryptococcus neoformans [26]): 7.8 µM (≈ 2.46 µg/mL)
MIC (Cryptococcus neoformans [26]): 3.2 µM (≈ 1.01 µg/mL)
